Assay [1] in a line: Displacement of calixarene-LCG from synthetic H3K27 peptide. The method in brief:
(§1)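 Competitive lucigenin displacement: 0.5 µM lucigenin plus 1.25 µM calixarene in 0.01 M phosphate buffer pH 7.4, titrated with Ac-capped peptide (H3K27 0–1.5 mM; H3K27me3 0–0.5 mM). Emission read at λex 369 nm, λem 485 nm. Kd fitted by cubic competitive binding equations, with host–dye constant fixed from the prior direct titration. Duplicate determinations averaged.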

Assay [2] in a line: Inhibition of synthetic H3K27me3 peptide interaction to CBX7 after 15 mins by fluorescence polarization assay. The gist of the method:
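Calixarene was added at 0–10 mM, dissolved in water with 4 equiv NaOH. Incubated 15 min in the dark and read at ex 450/em 530 nm. mP was normalized to % complex, IC50 taken from a sigmoidal fit, triplicates averaged.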
For orientation: In fluorescence polarisation assays a small probe gives low polarisation when free and higher when bound to something large.

Assay [3] in a line: Displacement of calixarene-LCG from synthetic H3K27me3 peptide. The gist of the method: as §1
Assay [4] is described as follows: Displacement of calixarene-LCG from synthetic H3K27me3 peptide by isothermal titration calorimetry analysis. On the technique in general: In ITC the heat of successive injections is recorded.
Assay [5] can be described thus: Displacement of calixarene-LCG from synthetic H3K27 peptide by isothermal titration calorimetry analysis.

Each structure is given as a SMILES string.

The text below walks through data of ChEMBL document CHEMBL2439963, “Synthetic trimethyllysine receptors that bind histone 3, trimethyllysine 27 (H3K27me3) and disrupt its interaction with the epigenetic reader protein CBX7” (Bioorg Med Chem, 2013).

As a reminder, the Kd is the equilibrium constant for the complex coming apart. The term IC50 denotes the concentration that gives 50% inhibition. Low readings indicate greater potency, high ones weaker potency. Regarding `Cc1ccc(-c2cc3c(O)c(c2)Cc2cc(S(=O)(=O)O)cc(c2O)Cc2cc(S(=O)(=O)O)cc(c2O)Cc2cc(S(=O)(=O)O)cc(c2O)C3)cc1`, the Kd came out at 2.7 µM in assay [1] and 0.34 µM in assay [3]. This molecule came in with a half-inhibitory concentration (IC50) in assay [2] of 230 µM.

Turning to `O=[N+]([O-])c1cc2c(O)c(c1)Cc1cc(S(=O)(=O)O)cc(c1O)Cc1cc(S(=O)(=O)O)cc(c1O)Cc1cc(S(=O)(=O)O)cc(c1O)C2`, the Kd in assay [1] turned out to be 30 µM; in assay [3], 10 µM. This molecule also yielded an IC50 in assay [2] of over 5000 µM.

On to `NC(=O)c1ccc(-c2cc3c(O)c(c2)Cc2cc(S(=O)(=O)O)cc(c2O)Cc2cc(S(=O)(=O)O)cc(c2O)Cc2cc(S(=O)(=O)O)cc(c2O)C3)cc1`, for which the Kd is 23 µM in assay [1] and 1.86 µM in assay [3]. The molecule further returned an IC50 in assay [2] of 590 µM.

Consider `O=S(=O)(O)c1cc2c(O)c(c1)Cc1cc(S(=O)(=O)O)cc(c1O)Cc1cc(S(=O)(=O)O)cc(c1O)Cc1cc(Br)cc(c1O)C2`, for which the Kd in assay [1] was 13.3 µM; in assay [3] it was 0.7 µM. In addition, in assay [2], the half-maximal inhibitory concentration (IC50) came out at 470 µM.

On to `COc1ccc(-c2cc3c(O)c(c2)Cc2cc(S(=O)(=O)O)cc(c2O)Cc2cc(S(=O)(=O)O)cc(c2O)Cc2cc(S(=O)(=O)O)cc(c2O)C3)cc1`, for which the Kd was 20 µM in assay [1] and 0.78 µM in assay [3]. This molecule came in with a 50% inhibitory concentration (IC50) in assay [2] of 360 µM.

In the case of `N#Cc1ccc(-c2cc3c(O)c(c2)Cc2cc(S(=O)(=O)O)cc(c2O)Cc2cc(S(=O)(=O)O)cc(c2O)Cc2cc(S(=O)(=O)O)cc(c2O)C3)cc1`, the Kd is 11.3 µM in assay [1] and 0.88 µM in assay [3]. The same molecule had an IC50 in assay [2] of 370 µM.

Regarding `Cc1ccc(S(=O)(=O)Nc2cc3c(O)c(c2)Cc2cc(S(=O)(=O)O)cc(c2O)Cc2cc(S(=O)(=O)O)cc(c2O)Cc2cc(S(=O)(=O)O)cc(c2O)C3)cc1`, the Kd in assay [1] and in assay [3] was over 100 µM throughout. The IC50 in assay [2] is over 2000 µM.

In the case of `COc1cccc(-c2cc3c(O)c(c2)Cc2cc(S(=O)(=O)O)cc(c2O)Cc2cc(S(=O)(=O)O)cc(c2O)Cc2cc(S(=O)(=O)O)cc(c2O)C3)c1OC`, the Kd was 25 µM in assay [1] and 2.13 µM in assay [3]. This molecule also returned an IC50 in assay [2] of 1700 µM.

Consider `O=S(=O)(O)c1cc2c(O)c(c1)Cc1cc(S(=O)(=O)O)cc(c1O)Cc1cc(S(=O)(=O)O)cc(c1O)Cc1cc(-c3ccccc3)cc(c1O)C2`, for which the Kd is 19 µM in assay [1], 4.03 µM in assay [4], 51.4 µM in assay [5] and 0.75 µM in assay [3]. It took 510 µM to reach half-maximal inhibition in assay [2] (IC50).

For the molecule `O=S(=O)(O)c1cc2c(O)c(c1)Cc1cc(S(=O)(=O)O)cc(c1O)Cc1cc(S(=O)(=O)O)cc(c1O)Cc1cc(S(=O)(=O)O)cc(c1O)C2`, the Kd in assay [1] came out at 220 µM; in assay [3] it was 5.4 µM. Besides, it took 2500 µM to reach half-maximal inhibition in assay [2] (IC50).
